For data set [1], the target named is Proto-oncogene tyrosine-protein kinase receptor Ret (Homo sapiens) (UniProt P07949). In words: Inhibition of recombinant human RET (658 to end residues) at 1 uM using KKKSPGEYVNIEFG as substrate incubated for 40 mins in presence of [gamma-33P]-ATP by scintillation counting method relative to control.
The subject of data set [2] is HeLa. In words: Inhibition of colony formation in human HeLa cells at 40 to 80 nM incubated for 5 days by crystal violet staining based light microscopy. The format is functional, cell-based. The method in brief: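 4 × 10^3 cells per well were cultured with graded concentrations for 5 days. Cells were then fixed with 20% methanol, stained with 0.5% crystal violet and photographed by light microscopy.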

Data set [3] relates to Serine/threonine-protein kinase Chk2 (Homo sapiens), O96017 [I157T]. In words: Inhibition of recombinant human CHK2 I157T mutant (5 to end residues) at 1 uM using KKKVSRSGLYRSP as substrate incubated for 40 mins in presence of [gamma-33P]-ATP by scintillation counting method relative to control. Put shortly: (§1)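 Kinase panel profiling at 1 μM performed by Eurofins KinaseProfiler; percent inhibition reported as mean of two independent experiments.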
Chain of Serine/threonine-protein kinase Chk2 (Homo sapiens), O96017 [I157T] (O96017 whole entry I157T): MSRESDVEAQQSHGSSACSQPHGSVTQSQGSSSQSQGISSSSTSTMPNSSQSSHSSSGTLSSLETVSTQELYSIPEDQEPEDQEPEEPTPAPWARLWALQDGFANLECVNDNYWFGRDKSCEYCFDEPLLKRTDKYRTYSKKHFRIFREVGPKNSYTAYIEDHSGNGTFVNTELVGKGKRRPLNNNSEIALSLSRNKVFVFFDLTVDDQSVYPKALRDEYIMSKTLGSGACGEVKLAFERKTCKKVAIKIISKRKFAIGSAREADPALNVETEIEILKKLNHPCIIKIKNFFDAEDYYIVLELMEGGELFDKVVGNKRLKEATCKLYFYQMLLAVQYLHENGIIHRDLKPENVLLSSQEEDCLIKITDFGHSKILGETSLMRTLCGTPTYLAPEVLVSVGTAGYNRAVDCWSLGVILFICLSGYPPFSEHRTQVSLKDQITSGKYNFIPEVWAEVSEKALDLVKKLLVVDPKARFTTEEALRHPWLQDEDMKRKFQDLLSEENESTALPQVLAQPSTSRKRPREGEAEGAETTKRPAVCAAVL

Data set [4] deals with HeLa. In words: Induction of apoptosis in human HeLa cells assessed as decrease in Rb phosphorylation incubated for 48 hrs by Western blot analysis. The format is functional, cell-based. Put shortly:
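Cells were treated for 48 h, washed three times with PBS, and lysed in RIPA buffer. Immunoblots used anti-Rb, anti-phospho-Rb, anti-Ki67 and anti-Bcl-2 (each 1:1000), with β-actin as loading control.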

Data set [5] deals with Dual specificity mitogen-activated protein kinase kinase 2 (Homo sapiens) (UniProt P36507). In words: Inhibition of recombinant human full length MEK2 at 1 uM using MBP as substrate incubated for 40 mins in presence of [gamma-33P]-ATP by scintillation counting method relative to control.
Chain of Dual specificity mitogen-activated protein kinase kinase 2 (Homo sapiens) (P36507 whole entry): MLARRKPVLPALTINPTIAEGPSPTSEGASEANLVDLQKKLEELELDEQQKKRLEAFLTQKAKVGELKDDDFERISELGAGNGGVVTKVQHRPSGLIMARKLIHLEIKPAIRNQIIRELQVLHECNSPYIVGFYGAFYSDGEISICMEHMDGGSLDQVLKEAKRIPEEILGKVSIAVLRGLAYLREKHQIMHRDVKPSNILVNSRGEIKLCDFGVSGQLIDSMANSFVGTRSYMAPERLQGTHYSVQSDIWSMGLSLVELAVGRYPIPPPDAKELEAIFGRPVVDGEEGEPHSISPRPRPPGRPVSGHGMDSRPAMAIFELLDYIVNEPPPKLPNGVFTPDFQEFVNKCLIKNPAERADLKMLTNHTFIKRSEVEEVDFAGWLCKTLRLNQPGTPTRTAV
Data set [6] relates to Epidermal growth factor receptor (Homo sapiens), P00533 [T790M]. In words: Inhibition of recombinant human EGFR T790M mutant (696 to end residues) at 1 uM using poly(Glu, Tyr) 4:1 as substrate incubated for 40 mins in presence of [gamma-33P]-ATP by scintillation counting method relative to control.
Chain of Epidermal growth factor receptor (Homo sapiens), P00533 [T790M] (P00533 whole entry T790M): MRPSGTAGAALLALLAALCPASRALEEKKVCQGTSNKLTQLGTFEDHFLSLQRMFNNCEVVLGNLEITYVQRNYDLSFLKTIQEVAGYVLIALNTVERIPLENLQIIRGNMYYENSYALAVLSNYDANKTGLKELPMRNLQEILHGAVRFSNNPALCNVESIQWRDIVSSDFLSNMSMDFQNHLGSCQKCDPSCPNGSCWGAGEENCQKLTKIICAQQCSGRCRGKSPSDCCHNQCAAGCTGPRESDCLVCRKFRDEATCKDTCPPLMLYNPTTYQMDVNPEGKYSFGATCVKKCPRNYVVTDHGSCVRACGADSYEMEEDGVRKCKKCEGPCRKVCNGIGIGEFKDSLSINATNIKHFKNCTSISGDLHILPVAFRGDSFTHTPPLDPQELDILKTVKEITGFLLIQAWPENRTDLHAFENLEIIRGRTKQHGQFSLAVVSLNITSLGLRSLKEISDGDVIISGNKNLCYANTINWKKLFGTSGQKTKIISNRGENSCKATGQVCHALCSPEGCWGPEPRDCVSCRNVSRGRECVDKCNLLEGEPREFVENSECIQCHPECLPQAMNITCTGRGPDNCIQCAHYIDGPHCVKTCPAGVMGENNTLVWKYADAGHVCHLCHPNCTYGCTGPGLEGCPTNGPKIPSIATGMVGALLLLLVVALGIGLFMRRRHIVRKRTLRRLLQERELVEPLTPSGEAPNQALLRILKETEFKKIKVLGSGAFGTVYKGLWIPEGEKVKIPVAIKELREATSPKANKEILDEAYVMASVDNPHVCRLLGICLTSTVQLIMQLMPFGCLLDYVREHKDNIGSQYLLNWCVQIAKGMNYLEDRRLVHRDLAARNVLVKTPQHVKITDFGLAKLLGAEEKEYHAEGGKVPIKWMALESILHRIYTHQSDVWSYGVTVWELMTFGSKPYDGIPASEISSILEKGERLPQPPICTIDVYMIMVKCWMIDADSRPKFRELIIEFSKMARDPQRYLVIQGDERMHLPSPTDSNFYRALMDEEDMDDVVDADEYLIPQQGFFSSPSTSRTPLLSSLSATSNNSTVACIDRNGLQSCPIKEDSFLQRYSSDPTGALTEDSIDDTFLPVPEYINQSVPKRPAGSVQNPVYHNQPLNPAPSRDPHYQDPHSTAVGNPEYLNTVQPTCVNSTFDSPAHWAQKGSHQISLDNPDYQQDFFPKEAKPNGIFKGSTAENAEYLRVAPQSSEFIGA
Data set [7] deals with SiHa. In words: Induction of apoptosis in human SiHa cells assessed as decrease in Rb phosphorylation incubated for 48 hrs by Western blot analysis. The class given is functional, cell-based. Put shortly:
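Cancer cells were exposed to graded concentrations for 48 h, washed three times in PBS and lysed in RIPA buffer. Immunoblots were probed with anti-Rb, anti-phospho-Rb, anti-Ki67 and anti-Bcl-2, each at 1:1000. β-actin served as loading control.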
A general note: A western blot detects proteins with antibodies after separation by electrophoresis.

For data set [8], the target named is RAC-beta serine/threonine-protein kinase (Homo sapiens) (UniProt P31751). In words: Inhibition of recombinant human PKBbeta (120 to end residues) at 1 uM using GRPRTSSFAEGKK as substrate incubated for 40 mins in presence of [gamma-33P]-ATP by scintillation counting method relative to control. Put shortly: (§2)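 Tested at a single 1 uM in an outsourced commercial kinase-profiling panel, read as percent inhibition. Each value is the mean of two independent experiments.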
Chain of RAC-beta serine/threonine-protein kinase (Homo sapiens) (P31751 whole entry): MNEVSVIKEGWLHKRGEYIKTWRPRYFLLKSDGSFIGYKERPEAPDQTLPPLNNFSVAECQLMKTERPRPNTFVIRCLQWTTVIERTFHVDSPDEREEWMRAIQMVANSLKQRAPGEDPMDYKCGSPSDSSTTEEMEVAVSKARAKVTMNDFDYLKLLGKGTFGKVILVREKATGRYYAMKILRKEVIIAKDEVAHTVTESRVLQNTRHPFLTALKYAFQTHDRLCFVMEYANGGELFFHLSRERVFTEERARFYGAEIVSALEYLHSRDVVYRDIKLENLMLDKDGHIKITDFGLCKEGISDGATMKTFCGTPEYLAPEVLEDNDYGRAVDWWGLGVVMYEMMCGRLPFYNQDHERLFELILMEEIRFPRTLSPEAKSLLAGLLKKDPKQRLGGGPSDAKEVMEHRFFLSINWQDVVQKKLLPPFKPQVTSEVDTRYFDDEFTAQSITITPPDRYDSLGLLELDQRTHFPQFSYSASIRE

Data set [9] is described as follows: Toxicity in NOD/SCID BALB/c mouse xenografted with human SiHa cells assessed as reduction in body weight at 20 to 40 mg/kg, po administered for 21 days. The class given is organism-based. The conditions noted are these: in vivo, 504 h. Background: In xenograft studies the graft and the host belong to different species.
Data set [10] deals with Serine/threonine-protein kinase BRSK1 (Homo sapiens) (UniProt Q8TDC3). In words: Inhibition of recombinant human BRSK1 (2 to end residues) at 1 uM using KKKVSRSGLYRSP as substrate incubated for 40 mins in presence of [gamma-33P]-ATP by scintillation counting method relative to control. The method in brief: as §1
Chain of Serine/threonine-protein kinase BRSK1 (Homo sapiens) (Q8TDC3 whole entry): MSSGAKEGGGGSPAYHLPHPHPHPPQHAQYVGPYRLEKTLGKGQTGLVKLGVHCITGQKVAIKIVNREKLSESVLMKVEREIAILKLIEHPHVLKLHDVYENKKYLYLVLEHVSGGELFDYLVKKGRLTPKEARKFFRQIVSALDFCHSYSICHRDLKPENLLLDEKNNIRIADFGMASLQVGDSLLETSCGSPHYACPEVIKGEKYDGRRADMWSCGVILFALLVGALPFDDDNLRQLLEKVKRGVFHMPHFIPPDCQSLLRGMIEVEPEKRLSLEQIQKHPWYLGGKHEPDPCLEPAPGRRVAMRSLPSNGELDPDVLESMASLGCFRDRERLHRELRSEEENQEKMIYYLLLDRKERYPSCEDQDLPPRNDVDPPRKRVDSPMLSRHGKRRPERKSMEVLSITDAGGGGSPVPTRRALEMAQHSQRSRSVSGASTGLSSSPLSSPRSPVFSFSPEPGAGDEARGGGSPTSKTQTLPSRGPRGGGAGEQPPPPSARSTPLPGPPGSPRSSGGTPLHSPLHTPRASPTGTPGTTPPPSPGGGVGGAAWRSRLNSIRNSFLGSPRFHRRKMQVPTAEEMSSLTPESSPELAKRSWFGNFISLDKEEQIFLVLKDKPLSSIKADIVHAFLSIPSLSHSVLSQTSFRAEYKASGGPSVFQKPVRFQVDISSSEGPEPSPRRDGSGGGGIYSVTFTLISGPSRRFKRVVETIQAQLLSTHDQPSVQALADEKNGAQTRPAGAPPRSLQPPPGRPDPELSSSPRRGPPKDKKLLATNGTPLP
A short description of data set [11]: Tmax in Sprague-Dawley rat at 10 mg/kg, po by HPLC-MS analysis. The format is ADME, organism-based. The conditions noted are these: in vivo.
Data set [12] addresses SRSF protein kinase 3 (Homo sapiens) (UniProt Q9UPE1). In words: Inhibition of recombinant human full length MSSK1 at 1 uM using ERMRPRKRQGSVRRRV as substrate incubated for 40 mins in presence of [gamma-33P]-ATP by scintillation counting method relative to control.
The nature of data set [13]: AUC (0 to infinity) in Sprague-Dawley rat at 10 mg/kg, po by HPLC-MS analysis. The class given is ADME, organism-based. Also noted: dose 10 mg/kg, time infinity, route oral. The conditions noted are these: in vivo. The method in brief:
(§3)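 Rats fitted with jugular vein catheters for serial blood sampling. Compound dissolved in saline with 5% (v/v) DMSO and given as a single 10 mg/kg dose iv or po after an overnight fast, n = 5 per group. Plasma isolated at once and measured by HPLC with tandem MS detection. Parameters derived by noncompartmental fitting.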

Data set [14] addresses G protein-coupled receptor kinase 6 (Homo sapiens) (UniProt P43250). In words: Inhibition of recombinant human full length GRK6 at 1 uM using casein as substrate incubated for 40 mins in presence of [gamma-33P]-ATP by scintillation counting method relative to control. The method in brief:
as §2

For data set [15], the system named is SiHa. In words: Antiangiogenic activity against human SiHa cells xenografted in orally dosed NOD/SCID BALB/c mouse assessed as reduction in CD31 expression measured after 21 days by hematoxylin and eosin staining based immunohistochemistry. The format is functional, organism-based. Put shortly: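 Female NOD/SCID Balb/c mice, 6–8 weeks old, received 2×10^6 SiHa cells subcutaneously in the right flank. Once tumors reached 100 mm³, mice were randomized, 5 per group, and gavaged once daily for 21 days. Formalin-fixed, paraffin-embedded tumor sections were stained with Ki67 or CD31 antibody (1:100, 4 °C overnight), then biotin secondary and ABC-peroxidase/DAB, with hematoxylin counterstain.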

Data set [16] can be described thus: AUC (0 to infinity) in Sprague-Dawley rat at 10 mg/kg, iv by HPLC-MS analysis. As to conditions: in vivo. The format is ADME, organism-based. Also noted: dose 10 mg/kg, route intravenous, time infinity. Put shortly:
as §3

In data set [17] the target is [Pyruvate dehydrogenase (acetyl-transferring)] kinase isozyme 2, mitochondrial (Homo sapiens) (UniProt Q15119). In words: Inhibition of recombinant human PDHK2 at 1 uM incubated for 40 mins in presence of [gamma-33P]-ATP by scintillation counting method relative to control. Put shortly: as §2
Data set [18] can be described thus: Cmax in Sprague-Dawley rat at 10 mg/kg, po by HPLC-MS analysis. The class given is ADME, organism-based. Also noted: dose 10 mg/kg, route oral. The conditions noted are these: in vivo. The method in brief:
as §3

For data set [19], the target named is Myotonin-protein kinase (Homo sapiens) (UniProt Q09013). In words: Inhibition of recombinant human DMPK (1 to 549 residues) at 1 uM using KKSRGDYMTMQIG as substrate incubated for 40 mins in presence of [gamma-33P]-ATP by scintillation counting method relative to control. The method in brief: as §1
Chain of Myotonin-protein kinase (Homo sapiens) (Q09013 whole entry, the tested form may be a part): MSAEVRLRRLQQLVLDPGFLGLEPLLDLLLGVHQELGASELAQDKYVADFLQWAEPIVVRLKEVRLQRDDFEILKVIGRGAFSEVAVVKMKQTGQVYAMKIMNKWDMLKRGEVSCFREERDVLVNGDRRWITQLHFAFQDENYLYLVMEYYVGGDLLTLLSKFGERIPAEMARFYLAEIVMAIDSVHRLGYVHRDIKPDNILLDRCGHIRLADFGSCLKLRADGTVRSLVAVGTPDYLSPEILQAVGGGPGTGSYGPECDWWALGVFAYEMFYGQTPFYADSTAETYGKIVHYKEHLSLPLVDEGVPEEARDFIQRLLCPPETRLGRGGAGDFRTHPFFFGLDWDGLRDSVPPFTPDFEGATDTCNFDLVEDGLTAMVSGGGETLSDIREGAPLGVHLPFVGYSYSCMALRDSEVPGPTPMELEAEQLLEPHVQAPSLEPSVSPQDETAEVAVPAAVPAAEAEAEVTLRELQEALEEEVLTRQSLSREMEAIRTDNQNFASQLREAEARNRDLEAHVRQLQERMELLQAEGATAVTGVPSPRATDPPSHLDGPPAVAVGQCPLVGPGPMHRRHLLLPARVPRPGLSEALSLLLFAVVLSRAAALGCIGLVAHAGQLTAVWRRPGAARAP
Data set [20] addresses Serine/threonine-protein kinase WNK1 (Homo sapiens) (UniProt Q9H4A3). In words: Inhibition of recombinant human WNK1 (1 to 491 residues) at 1 uM using myelin basic protein as substrate incubated for 40 mins in presence of [gamma-33P]-ATP by scintillation counting method relative to control. The method in brief: as §2
The nature of data set [21]: Toxicity in NOD/SCID BALB/c mouse xenografted with human SiHa cells assessed as effect on blood parameter by measuring platelet content at 40 mg/kg, po administered once two days for 4 times by hematology analyzer. The format is organism-based. The conditions noted are these: in vivo.
The subject of data set [22] is Proto-oncogene tyrosine-protein kinase receptor Ret (Homo sapiens), P07949 [V804L]. In words: Inhibition of recombinant human RET V804L mutant (658 to end residues) at 1 uM using KKKVSRSGLYRSPSMPENLNRPR as substrate incubated for 40 mins in presence of [gamma-33P]-ATP by scintillation counting method relative to control.

Structures are written as SMILES. Activity calls are given as the source filed them. The rule behind the calls is not given here.

Chain of G protein-coupled receptor kinase 6 (Homo sapiens) (P43250 whole entry, looked up): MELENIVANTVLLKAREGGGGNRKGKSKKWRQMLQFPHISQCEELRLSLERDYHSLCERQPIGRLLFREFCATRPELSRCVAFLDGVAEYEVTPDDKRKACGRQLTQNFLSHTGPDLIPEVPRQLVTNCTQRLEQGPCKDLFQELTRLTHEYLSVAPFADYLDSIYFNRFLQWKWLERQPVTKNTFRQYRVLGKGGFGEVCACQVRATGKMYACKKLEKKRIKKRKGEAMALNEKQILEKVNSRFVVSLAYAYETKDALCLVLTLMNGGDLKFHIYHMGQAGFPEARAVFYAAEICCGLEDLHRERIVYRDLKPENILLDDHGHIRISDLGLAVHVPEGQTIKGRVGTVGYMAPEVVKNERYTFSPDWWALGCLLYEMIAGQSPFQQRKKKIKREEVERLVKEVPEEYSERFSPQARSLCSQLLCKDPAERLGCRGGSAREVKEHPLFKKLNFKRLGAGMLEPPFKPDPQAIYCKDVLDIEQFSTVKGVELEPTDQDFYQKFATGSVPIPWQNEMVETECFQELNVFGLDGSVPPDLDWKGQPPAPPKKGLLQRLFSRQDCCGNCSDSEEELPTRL

Consider `Cc1ccc(NC(=O)C2(C(=O)Nc3ccc(Nc4ncc(F)c(-c5cc(F)c6nc(C)n(C(C)C)c6c5)n4)cc3)CC2)cc1`, for which the inhibition (in general, the relative decrease from the control value, in per cent) in [1] was found to be 27%; in [3], 24%; in data set [5], 14%; in data set [6] it was 55%; in data set [8], 0%; in data set [10], 14%. Moreover, the inhibition in [12] is 2%; in [14] it was 0%; in the data set on SiHa [15], “Dose-dependent effect”; in [17] it was 0%; in data set [19] it was 10%; in data set [20], 0%. Further, in [22], the inhibition was 42%. In addition, the inhibition entry with HeLa [2] was “Active”. The Activity result with HeLa [4] was “Dose-dependent effect”; in the data set on SiHa [7], “Dose-dependent effect”; in data set [9] it was “Toxic”; in data set [21] it was “Non-Toxic”. Also, in data set [11], the Tmax (usually the time at which the peak concentration occurs) is 2 h. Further, the AUC(0-inf) (in general, the area under the concentration-time curve extrapolated to infinity) in [13] was 6000 ng·h/mL; in data set [16], 11000 ng·h/mL. Besides, the Cmax (usually the maximum level reached in the sampled fluid or tissue) in data set [18] was 1000 ng/mL.
